Measurements published in ChEMBL document CHEMBL3271970, “Radiopharmaceuticals. 16. Halogenated dopamine analogs. Synthesis and radiolabeling of 6-iododopamine and tissue distribution studies in animals” (J Med Chem, 1976).

Columns and labels:
Liver [1] = assay: Biodistribution in liver of mongrel dog assessed per organ at 1.29 x 10^-6 mol, iv measured after 2 hrs; type: ADME, organism-based, Canis lupus familiaris; settings: in vivo
How it was run: (§1)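 Radioiodinated ([123I] or [131I]) 6-iododopamine in water or saline, used within 30 min of preparation. Given iv at 1.29 × 10^-6 mol/dog; one dog per time point, killed at 2 or 24 h. Large organs counted as three samples and averaged; adrenals and thyroid taken intact and counted. Expressed as % dose/organ.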

Mus musculus [2] = assay: Biodistribution in thyroid gland of mouse assessed per organ at 8 to 11 x 10^-8 mol, iv measured after 15 mins; type: ADME, organism-based; settings: in vivo, 0.25 h
How it was run: (§2)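 Tracer labelled with either 123I or 131I, in water or saline, used within 30 min of preparation. Mice dosed iv at 8-11 × 10^-8 mol/mouse and killed by ether overdose. Organs counted as % dose/organ ± SD, n = 3-10 mice per time point.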

Kidney [3] = assay: Biodistribution in kidney of mouse assessed per organ at 8 to 11 x 10^-8 mol, iv measured after 240 mins; type: ADME, organism-based; settings: in vivo, 4 h
How it was run: (§3)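 [131I]- or [123I]-6-iododopamine in water or saline, used within 30 min of preparation. Injected iv at 8-11 × 10^-8 mol/mouse. Mice killed by ether overdose at 5-240 min; 3-10 mice per time point. Tissue radioactivity expressed as % dose/organ ± SD.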

Liver [4] = assay: Biodistribution in liver of mouse assessed per organ at 8 to 11 x 10^-8 mol, iv measured after 60 mins; type: ADME, organism-based; settings: in vivo, 1 h; how it was run: as §3
Mus musculus [5] = assay: Biodistribution in adrenal gland of mouse assessed per organ at 8 to 11 x 10^-8 mol, iv measured after 120 mins; type: ADME, organism-based; settings: in vivo, 2 h; how it was run: as §3
[6] = Biodistribution in kidney of mongrel dog assessed per organ at 1.29 x 10^-6 mol, iv measured after 2 hrs; type: ADME, organism-based, Canis lupus familiaris; settings: in vivo; how it was run: as §1
Mus musculus [7] = assay: Biodistribution in thyroid gland of mouse assessed per organ at 8 to 11 x 10^-8 mol, iv measured after 30 mins; type: ADME, organism-based; settings: in vivo, 0.5 h; how it was run: as §2
[8] = Biodistribution in thyroid gland of mongrel dog assessed per organ at 1.29 x 10^-6 mol, iv measured after 24 hrs; type: ADME, organism-based, Canis lupus familiaris; settings: in vivo
How it was run: (§4)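 Radioiodine-labelled tracer given at 1.29 × 10^-6 mol/dog. One dog per time point, killed at 2 or 24 h. Thyroids and other small organs were taken intact and counted. Large organs were sampled three times and averaged. Result given as % dose/organ.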

Mus musculus [9] = assay: Biodistribution in thyroid gland of mouse assessed per organ at 8 to 11 x 10^-8 mol, iv measured after 240 mins; type: ADME, organism-based; settings: in vivo, 4 h; how it was run: as §2
Kidney [10] = assay: Biodistribution in kidney of mouse assessed per organ at 8 to 11 x 10^-8 mol, iv measured after 30 mins; type: ADME, organism-based; settings: in vivo, 0.5 h; how it was run: as §3
Liver [11] = assay: Biodistribution in liver of mouse assessed per organ at 8 to 11 x 10^-8 mol, iv measured after 5 mins; type: ADME, organism-based; settings: in vivo; how it was run: as §3
Mus musculus [12] = assay: Biodistribution in thyroid gland of mouse assessed per organ at 8 to 11 x 10^-8 mol, iv measured after 60 mins; type: ADME, organism-based; settings: in vivo, 1 h; how it was run: as §2
Kidney [13] = assay: Biodistribution in kidney of mouse assessed per organ at 8 to 11 x 10^-8 mol, iv measured after 120 mins; type: ADME, organism-based; settings: in vivo, 2 h; how it was run: as §3
[14] = Biodistribution in adrenal cortex of mongrel dog assessed per organ at 1.29 x 10^-6 mol, iv measured after 2 hrs; type: ADME, organism-based, Canis lupus familiaris; settings: in vivo; how it was run: as §1
Mus musculus [15] = assay: Biodistribution in adrenal gland of mouse assessed per organ at 8 to 11 x 10^-8 mol, iv measured after 15 mins; type: ADME, organism-based; settings: in vivo, 0.25 h; how it was run: as §3
[16] = Biodistribution in adrenal cortex of mongrel dog assessed per organ at 1.29 x 10^-6 mol, iv measured after 24 hrs; type: ADME, organism-based, Canis lupus familiaris; settings: in vivo; how it was run: as §1
[17] = Biodistribution in adrenal medulla of mongrel dog assessed per organ at 1.29 x 10^-6 mol, iv measured after 2 hrs; type: ADME, organism-based, Canis lupus familiaris; settings: in vivo; how it was run: as §1
Kidney [18] = assay: Biodistribution in kidney of mouse assessed per organ at 8 to 11 x 10^-8 mol, iv measured after 5 mins; type: ADME, organism-based; settings: in vivo; how it was run: as §3
Mus musculus [19] = assay: Biodistribution in adrenal gland of mouse assessed per organ at 8 to 11 x 10^-8 mol, iv measured after 60 mins; type: ADME, organism-based; settings: in vivo, 1 h; how it was run: as §3
Mus musculus [20] = assay: Biodistribution in adrenal gland of mouse assessed per organ at 8 to 11 x 10^-8 mol, iv measured after 5 mins; type: ADME, organism-based; settings: in vivo; how it was run: as §3
Liver [21] = assay: Biodistribution in liver of mouse assessed per organ at 8 to 11 x 10^-8 mol, iv measured after 120 mins; type: ADME, organism-based; settings: in vivo, 2 h; how it was run: as §3
Mus musculus [22] = assay: Biodistribution in adrenal gland of mouse assessed per organ at 8 to 11 x 10^-8 mol, iv measured after 240 mins; type: ADME, organism-based; settings: in vivo, 4 h; how it was run: as §3
[23] = Biodistribution in kidney of mongrel dog assessed per organ at 1.29 x 10^-6 mol, iv measured after 24 hrs; type: ADME, organism-based, Canis lupus familiaris; settings: in vivo; how it was run: as §1
[24] = Biodistribution in thyroid gland of mongrel dog assessed per organ at 1.29 x 10^-6 mol, iv measured after 2 hrs; type: ADME, organism-based, Canis lupus familiaris; settings: in vivo; how it was run: as §4
Mus musculus [25] = assay: Biodistribution in thyroid gland of mouse assessed per organ at 8 to 11 x 10^-8 mol, iv measured after 5 mins; type: ADME, organism-based; settings: in vivo; how it was run: as §2
Kidney [26] = assay: Biodistribution in kidney of mouse assessed per organ at 8 to 11 x 10^-8 mol, iv measured after 15 mins; type: ADME, organism-based; settings: in vivo, 0.25 h; how it was run: as §3
Liver [27] = assay: Biodistribution in liver of mouse assessed per organ at 8 to 11 x 10^-8 mol, iv measured after 15 mins; type: ADME, organism-based; settings: in vivo, 0.25 h; how it was run: as §3
Mus musculus [28] = assay: Biodistribution in thyroid gland of mouse assessed per organ at 8 to 11 x 10^-8 mol, iv measured after 120 mins; type: ADME, organism-based; settings: in vivo, 2 h; how it was run: as §2
[29] = Biodistribution in adrenal medulla of mongrel dog assessed per organ at 1.29 x 10^-6 mol, iv measured after 24 hrs; type: ADME, organism-based, Canis lupus familiaris; settings: in vivo; how it was run: as §1
Liver [30] = assay: Biodistribution in liver of mouse assessed per organ at 8 to 11 x 10^-8 mol, iv measured after 30 mins; type: ADME, organism-based; settings: in vivo, 0.5 h; how it was run: as §3
Mus musculus [31] = assay: Biodistribution in adrenal gland of mouse assessed per organ at 8 to 11 x 10^-8 mol, iv measured after 30 mins; type: ADME, organism-based; settings: in vivo, 0.5 h; how it was run: as §3
Kidney [32] = assay: Biodistribution in kidney of mouse assessed per organ at 8 to 11 x 10^-8 mol, iv measured after 60 mins; type: ADME, organism-based; settings: in vivo, 1 h; how it was run: as §3
Liver [33] = assay: Biodistribution in liver of mouse assessed per organ at 8 to 11 x 10^-8 mol, iv measured after 240 mins; type: ADME, organism-based; settings: in vivo, 4 h; how it was run: as §3
Liver [34] = assay: Biodistribution in liver of mongrel dog assessed per organ at 1.29 x 10^-6 mol, iv measured after 24 hrs; type: ADME, organism-based, Canis lupus familiaris; settings: in vivo; how it was run: as §1

`Br.NCCc1cc(O)c(O)cc1[123I]` showed a Drug uptake (Liver [1]) of 2.24 %ID, a Drug uptake (Mus musculus [2]) of 0.067 %ID and a Drug uptake (Kidney [3]) of 0.79 %ID. The Drug uptake (Liver [4]) was 1.04 %ID, the Drug uptake (Mus musculus [5]) was 0.02 %ID and the Drug uptake [6] was 0.77 %ID. It also gave a Drug uptake (Mus musculus [7]) of 0.084 %ID, a Drug uptake [8] of 0.48 %ID and a Drug uptake (Mus musculus [9]) of 0.158 %ID. It also gave a Drug uptake (Kidney [10]) of 1.69 %ID, a Drug uptake (Liver [11]) of 7.1 %ID and a Drug uptake (Mus musculus [12]) of 0.066 %ID. The Drug uptake (Kidney [13]) was 0.78 %ID, the Drug uptake [14] was 0.0092 %ID and the Drug uptake (Mus musculus [15]) was 0.015 %ID. For the same compound, the Drug uptake [16] was 0.0104 %ID, the Drug uptake [17] was 0.0062 %ID and the Drug uptake (Kidney [18]) was 8.03 %ID. It also gave a Drug uptake (Mus musculus [19]) of 0.0087 %ID, a Drug uptake (Mus musculus [20]) of 0.03 %ID and a Drug uptake (Liver [21]) of 0.84 %ID. The Drug uptake (Mus musculus [22]) was 0.012 %ID, the Drug uptake [23] was 0.075 %ID and the Drug uptake [24] was 0.026 %ID. It also gave a Drug uptake (Mus musculus [25]) of 0.094 %ID, a Drug uptake (Kidney [26]) of 3.44 %ID and a Drug uptake (Liver [27]) of 3.64 %ID. It also gave a Drug uptake (Mus musculus [28]) of 0.176 %ID, a Drug uptake [29] of 0.0021 %ID and a Drug uptake (Liver [30]) of 2.4 %ID. For the same compound, the Drug uptake (Mus musculus [31]) was 0.014 %ID, the Drug uptake (Kidney [32]) was 1 %ID and the Drug uptake (Liver [33]) was 0.94 %ID. For the same compound, the Drug uptake (Liver [34]) was 0.48 %ID.
